# Yeast lifespan up: compounds extending yeast replicative lifespan, primary screen, S. cerevisiae, OD615; 0.68% of 130,000 active; AID 775, 2007; inhibition of the nicotinamide effect, % at 10 µM; S. cerevisiae growth with nicotinamide; deaD strain in restrictive glucose medium;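 active means inhibition above a set limit, placed 3 SD over the median of all compounds, cut at about 26% in these data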
#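 assay system = DeaD-strain S. cerevisiae | buffer or medium = restrictive glucose medium | reagent = 1.5 mM nicotinamide | compound = 10 µM single point, 0.25% DMSO | incubation = 48 h compound exposure at 30 °C, humidified | signal = OD615 measurement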
# WT yeast gro inh: growth inhibition of WT strain, primary screen, mitochondrial fusion inhibitor project, WT and mutant strains, chemical genetic | mitochondrial fusion phenotypic screen | inhibition, % at 10 µM | 2.1% of 190,000 active | AID 1362, 2008; in the data active means inhibition above about 58%; tested in S. cerevisiae
# Cl transport mod: KCC2 cotransporter modulators, thallium flux, primary screen, cell-based, HEK293 KCC2, FluoZin-2 fluorescence, MLSMR. 2.2% of 190,000 active. B-score of Tl+ flux slope (higher = more flux/activation; lower = inhibition) at 10 µM. Solute carrier family 12 member 5 (Homo sapiens), Q9H2X9. KCC2 cells, thallium flux FluoZin-2 fluorescence;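 active means thallium flux slope and its plate-corrected score both differing from the plate sample mean at a set confidence after two filtering rounds, in either direction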;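 further: slope of fluorescence scaled to starting intensity during 10 to 20 s after thallium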
# BB579 growth dn: growth inhibitors of yeast BB579 in restrictive medium, primary screen, yeast lifespan-shortening project, S. cerevisiae; 0.51% of 140,000 active; OD615, 48 h; inhibition, % at 10 µM;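 active means inhibition above a set limit, 3 SD over the mean compound inhibition, cut at about 44% in these data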
#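 Assay system – yeast BB579 (DeaD) · Dosing – single compound dose of 10 µM, 0.25% DMSO final · Detection – OD615 turbidity measurement · Buffer or medium – CSMM-D restrictive synthetic medium containing dextrose (glucose) · Benchmarks – positive control amphotericin B 10 µg/mL · Incubation – 48 h exposure, 30 °C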
# RAM network inh: inhibitors of the yeast RAM network, primary screen, dse1pr::URA3 reporter, 5-FOA selection; S. cerevisiae dse1pr::URA3 reporter, 5-FOA growth OD615, 2 d; analog-sensitive cbk1-as2 kinase mutant strain; inhibition, % at 50 µM; 1.8% of 190,000 active;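 active means inhibition above a set limit, 3 SD over mean compound inhibition, cut at about 8.4% in these data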;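 further: inhibition rescues growth on 5-FOA so higher OD means more RAM inhibition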
# A number is an active result; . = inactive; / = no result given. This is a sample that favours compounds with a hit; in the whole collection about 5.5% have one here.
SMILES,Yeast lifespan up,WT yeast gro inh,Cl transport mod,BB579 growth dn,RAM network inh
CC(=O)OCC(CCn1cnc2cnc(N)nc21)COC(C)=O,/,.,.,/,/
CC(=O)Nc1cccc(OCCCNC(=O)c2ccc(C(C)(C)C)cc2)c1,/,/,.,/,/
COc1ccc(CNC(=O)CN(c2ccccc2)S(=O)(=O)c2ccccc2[N+](=O)[O-])cc1,/,.,.,/,.
C/C=C(\C)CN1CCN(c2cc(C)ccc2C)CC1,.,59.2,/,.,.
O=C(c1nc2nc(-c3cccs3)cc(C(F)(F)F)n2n1)N1CCN(Cc2ccccc2)CC1,/,.,.,.,.
CCOc1cc(N2CCOCC2)c(OCC)cc1NC(=O)c1ccc(OC(C)C)cc1,/,.,.,/,8.8
CCCc1cc(-c2nc(N)ncc2-c2ccc3c(c2)OCCCO3)c(O)cc1OC,.,85,.,.,.
CCOc1ccc2nc(NCCNC(=O)Nc3cccc(C)c3)c(C#N)cc2c1,.,.,.,.,.
COc1ccc(CNC(=O)c2csc(Cc3ccccc3)n2)cc1,.,.,/,.,.
CC(C)COC(=O)c1ccc2c(c1O)C(=O)c1ccccc1C2=O,.,.,/,.,8.8
O=C(NC(=S)NCc1ccccc1)c1ccccc1F,.,.,15,.,.
O=C1CC(N(CCc2ccccc2)C(=S)Nc2ccccc2)C(=O)N1c1ccccc1 (configuration not stated),.,71,.,.,.
CCN1C(=O)CSC1=NC12CC3CC(CC(C3)C1)C2,.,.,.,.,.
COc1ccc(-c2nn(-c3ccccc3)cc2CO)cc1,.,.,/,.,.
O=C(N/N=C/c1ccc(N2CCOCC2)cc1)C1CC1,/,.,.,/,.
Cc1ccc(C)c(NC(=S)NCCSc2ccc(Cl)cc2)c1,.,78,.,.,.
Cc1ccnc(SCc2cc(=O)c(OC(=O)c3ccc(Br)o3)co2)n1,.,.,.,.,.
CC1CCCCN1S(=O)(=O)c1ccc(C(=O)Nc2nnc(-c3ccncc3)o2)cc1 (configuration not stated),/,.,.,/,.
COc1cc(OC)cc(-c2nnc(SCc3c(F)cccc3Cl)o2)c1,.,.,.,.,8.9
Cc1cc2cc(CNC(=O)c3ccc4c(c3)OCO4)ccc2[nH]1,/,/,.,/,/
CCCn1ncc(CN2CCCC(C(=O)c3cccc(OC(C)C)c3)C2)c1C (configuration not stated),/,/,.,/,/
COc1ccc(OCC(=O)N2CC3(C)CC2CC(C)(C)C3)cc1 (configuration not stated),.,.,.,.,.
CCOc1ccc(C(C(=O)NC2CCCC2)N(Cc2ccccc2)C(=O)c2nsc(Cl)c2Cl)cc1 (configuration not stated),.,62,/,.,.
Cc1ccc(Cn2ncc3c(N4CCN(Cc5ccc(Cl)cc5)CC4)ncnc32)cc1,.,64,/,.,.
COc1ccccc1OCC(=O)Nc1ccc(S(=O)(=O)N2CCCCCC2)cc1,.,.,.,.,.
SMILES,Yeast lifespan up,WT yeast gro inh,Cl transport mod,BB579 growth dn,RAM network inh
COc1ccc(NC(=S)N2CCN(CCN=CC3=C(O)CC(c4ccccc4)CC3=O)CC2)cc1 (configuration not stated),50,.,.,.,.
NS(=O)(=O)c1ccc(N2N=C(c3ccccc3)CC2c2ccc(F)cc2)cc1 (configuration not stated),.,71,.,.,.
COc1ccc(N(C(=O)c2ccco2)S(=O)(=O)c2cccs2)cc1,.,.,-2.8,.,.
Cc1cccc(NC(=S)NNC(=O)c2csc3c2CCC(C)C3)c1 (configuration not stated),.,.,25,.,.
c1ccc(-c2cc(-c3nc4ccccc4[nH]3)c3ccccc3n2)cc1,.,60,.,.,.
CCn1c(SCC(=O)Nc2sc3c(c2C#N)CCCC3)nnc1-c1ccncc1,/,.,.,.,11
C=CCn1c(CCNC(=O)c2cccs2)nnc1SCC(=O)c1ccc(Cl)cc1,.,.,.,.,.
COc1c(O)ccc(C2NC(=O)NC(C)=C2C(=O)Nc2ccccc2C)c1[N+](=O)[O-] (configuration not stated),/,.,.,/,.
CCOC(=O)c1cc2c(ccn2C)n1Cc1ccc(C#N)cc1,/,.,.,/,10
COc1ccccc1CNC(=O)c1nn(-c2ccc(C)cc2)c(=O)c2c1c1ccccc1n2C,.,.,.,.,9.4
Cc1ccc2nc(/C(C#N)=C\c3ccc([N+](=O)[O-])o3)[nH]c2c1,.,.,.,99,.
Cc1[nH]n(C(N)=S)c(=O)c1N=Nc1ccc(S(=O)(=O)N2CCCCCC2)cc1,.,68,/,.,.
O=C(COc1ccccc1[N+](=O)[O-])NNC(=O)Nc1cccc2ccccc12,/,.,.,/,.
COc1ccc(/C=C2/SC(=S)N(CCC(=O)O)C2=O)cc1,.,.,.,.,.
O=C(CSc1nnc(CNc2ccccc2)o1)N1CCc2ccccc21,.,.,.,.,.
Oc1cc(-c2ccccc2)c2ccccc2c1,.,.,.,97,.
O=C(NCc1ccco1)c1cc2sccc2n1Cc1ccccc1,/,61,.,.,9.9
NC(=O)C1CCN(CCS(=O)(=O)c2ccc(Cl)cc2)CC1,/,/,.,/,/
CCN(C(=O)c1cnc(N2CCN(c3ncccn3)CC2)c2ccccc12)c1cccc(Cl)c1,.,63,.,.,.
COc1cccc2cc(-c3nnc(SCC(=O)NCc4ccccc4)n3C)oc12,.,.,.,.,9.1
O=C1CC(c2ccco2)CC(O)=C1C=NCCN1CCN(C(=O)Nc2ccc(Cl)cc2)CC1 (configuration not stated),.,.,.,.,.
CSc1nnc(-c2cccn(Cc3ccccc3)c2=O)o1,/,.,.,/,.
O=C(CCCOc1ccc(Cl)cc1Cl)Nc1ccccc1C(=O)O,/,/,.,/,/
CCOC(=O)c1cc2c(ccn2C)n1Cc1ccc(Cl)cc1,/,.,.,/,.
O=S(=O)(NCC1CCCO1)c1cnc(Cl)c(Br)c1 (configuration not stated),.,.,.,.,.
SMILES,Yeast lifespan up,WT yeast gro inh,Cl transport mod,BB579 growth dn,RAM network inh
Cc1nn(CC(=O)c2ccccc2)c(=O)c2nn(-c3ccccc3F)c(C)c12,.,.,/,.,.
Cc1ccc(S(=O)(=O)c2c(C)nn(C(C)(C)C)c2OC(=O)C2CCCC2)cc1,.,72,.,.,.
Cc1cc(C)cc(NC(=S)Nc2cccc3cnccc23)c1,/,65,.,/,.
O=C(Nc1nnc(-c2ccc3c(c2)CCCC3)o1)c1ccccc1,.,75,79,.,.
CCC(CO)NCc1cc(OC)c(OCC(=O)NCCc2ccccc2)cc1Br (configuration not stated),.,.,.,.,.
CC1=NC(C#N)=C(C#N)NC(C)(C)C1,/,.,.,/,.
O=C(Nc1ccccc1)Nc1ncc([N+](=O)[O-])s1,/,70,.,/,.
COc1ccc(C(=O)C/C(=C\C(=O)c2ccc(C)cc2)c2ccccc2)cc1,33.2,.,.,.,10.9
CCCCN(CCCC)c1ccc(C(=O)c2ccccc2C(=O)O)c(O)c1,34,.,.,.,.
COc1ccc(C(=O)CSc2nnc(-c3cc(C)cc(C)c3)o2)cc1,.,.,.,.,10.0
CC(C)(C)[C@@H]1C=C(C(=O)N2CCN(Cc3ccccc3)CC2)O[C@H](OCc2ccc(CO)cc2)C1,/,70,.,/,.

# Source: PubChem BioAssay
